# In ChEMBL document CHEMBL5385966, “Synthesis and biological evaluation of new naphthalimide-thiourea derivatives as potent antimicrobial agents active against multidrug-resistant Staphylococcus aureus and Mycobacterium tuberculosis” (RSC Med Chem, 2024):
# Calls of active or inactive are those of the source. No cut-off for these calls is given here.
# Assays:
# Staphylococcus aureus [1] = assay: Antibacterial activity against methicillin/ceftriaxone/meropenem/gentamycin/linezolid-resistant Staphylococcus aureus NRS10100 clinical isolate assessed as bacterial growth inhibition incubated for 16 to 18 hrs by CLSI based antibiotic susceptibility testing method; assay type: functional; conditions: time 16-18 hrs
# Outline: (§1)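 Broth microdilution in cation-adjusted Mueller-Hinton broth. Compounds were tested at […], with levofloxacin as reference and medium-only controls. Plates were incubated at 37 °C for 16-18 h. MIC was the lowest concentration with no visible growth; three independent determinations, each in duplicate.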
# Staphylococcus aureus [2] = assay: Antibacterial activity against methicillin/ceftriaxone/meropenem-resistant Staphylococcus aureus NRS10193 clinical isolate assessed as bacterial growth inhibition incubated for 16 to 18 hrs by CLSI based antibiotic susceptibility testing method; assay type: functional; conditions: time 16-18 hrs; outline: as §1
# Staphylococcus aureus [3] = assay: Antibacterial activity against methicillin/ceftriaxone/meropenem-resistant Staphylococcus aureus NRS10129 clinical isolate assessed as bacterial growth inhibition incubated for 16 to 18 hrs by CLSI based antibiotic susceptibility testing method; assay type: functional; conditions: time 16-18 hrs; outline: as §1
# Escherichia coli = assay: Antibacterial activity against Escherichia coli ATCC 25922 assessed as bacterial growth inhibition incubated for 16 to 18 hrs by CLSI based antibiotic susceptibility testing method; assay type: functional, organism-based; conditions: time 16-18 hrs; outline: as §1
# Pseudomonas aeruginosa = assay: Antibacterial activity against Pseudomonas aeruginosa ATCC 27853 assessed as bacterial growth inhibition incubated for 16 to 18 hrs by CLSI based antibiotic susceptibility testing method; assay type: functional, organism-based; conditions: time 16-18 hrs; outline: as §1
# Staphylococcus aureus [4] = assay: Antibacterial activity against methicillin/ceftriaxone/meropenem/gentamycin/linezolid-resistant Staphylococcus aureus NRS10119 clinical isolate assessed as bacterial growth inhibition incubated for 16 to 18 hrs by CLSI based antibiotic susceptibility testing method; assay type: functional; conditions: time 16-18 hrs; outline: as §1
# Staphylococcus aureus [5] = assay: Antibacterial activity against methicillin/ceftriaxone/meropenem-resistant Staphylococcus aureus NRS10186 clinical isolate assessed as bacterial growth inhibition incubated for 16 to 18 hrs by CLSI based antibiotic susceptibility testing method; assay type: functional; conditions: time 16-18 hrs; outline: as §1
# Staphylococcus aureus [6] = assay: Antibacterial activity against methicillin/ceftriaxone/meropenem/vancomycin/teicoplanin-resistant Staphylococcus aureus VRS12 clinical isolate assessed as bacterial growth inhibition incubated for 16 to 18 hrs by CLSI based antibiotic susceptibility testing method; assay type: functional; conditions: time 16-18 hrs; outline: as §1
# [7] = Selectivity index, ratio of CC50 for African green monkey Vero cells to MIC for Staphylococcus aureus ATCC 29213; assay type: toxicity, cell-based; conditions: read-out: Selectivity Index
# Staphylococcus aureus [8] = assay: Antibacterial activity against methicillin/ceftriaxone/meropenem/gentamycin/vancomycin/teicoplanin-resistant Staphylococcus aureus VRS1 clinical isolate assessed as bacterial growth inhibition incubated for 16 to 18 hrs by CLSI based antibiotic susceptibility testing method; assay type: functional; conditions: time 16-18 hrs; outline: as §1
# [9] = Cytotoxicity against African green monkey Vero cells by MTT assay; assay type: toxicity, cell-based; conditions: chlorocebus sabaeus
# Outline: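 Vero cells were seeded at ~10³ per well at 37 °C, 5% CO2. After 24 h, compounds were added at 5-100 mg/L for 72 h. […] was added for 4 h, formazan was dissolved in DMSO and read at 540 nm. CC50 was taken as the lowest concentration reducing viability by 50%; doxorubicin was the positive control; triplicate.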
# Staphylococcus aureus [10] = assay: Antibacterial activity against methicillin/ceftriaxone/meropenem-resistant Staphylococcus aureus NRS10192 clinical isolate assessed as bacterial growth inhibition incubated for 16 to 18 hrs by CLSI based antibiotic susceptibility testing method; assay type: functional; conditions: time 16-18 hrs; outline: as §1
# [11] = tested on: Mycolicibacterium fortuitum; assay: Antimycobacterial activity against Mycobacterium fortuitum ATCC 6841 assessed as bacterial growth inhibition incubated for 72 hrs by resazurin dye based broth microdilution method; assay type: functional, organism-based
# Outline: (§2)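 Broth microdilution in Middlebrook 7H9 with 10% ADC-Tween-80 (0.2% glycerol, 0.05% Tween-80), inoculum ~10⁶ cfu/mL. Compounds came from 10 mg/mL DMSO stocks and were tested as two-fold serial dilutions at 37 °C, 7 days for M. tuberculosis H37Rv and 72 h for NTM. Growth was read visually with PrestoBlue resazurin dye; MIC was the lowest concentration preventing growth. Triplicate determinations, each in duplicate.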
# Klebsiella pneumoniae = assay: Antibacterial activity against Klebsiella pneumoniae BAA 1705 assessed as bacterial growth inhibition incubated for 16 to 18 hrs by CLSI based antibiotic susceptibility testing method; assay type: functional, organism-based; conditions: time 16-18 hrs; outline: as §1
# Mycobacteroides chelonae = assay: Antimycobacterial activity against Mycobacteroides chelonae ATCC 35752 assessed as bacterial growth inhibition incubated for 72 hrs by resazurin dye based broth microdilution method; assay type: functional, organism-based; outline: as §2
# [12] = tested on: Mycobacterium tuberculosis; assay: Antimycobacterial activity against Mycobacterium tuberculosis H37Rv ATCC 27294 assessed as bacterial growth inhibition incubated for 7 days by resazurin dye based broth microdilution method; assay type: functional; conditions: H37Rv ATCC 27294, 168 h, time 7 day; outline: as §2
# Staphylococcus aureus [13] = assay: Antibacterial activity against methicillin-sensitive Staphylococcus aureus ATCC 29213 clinical isolate assessed as bacterial growth inhibition incubated for 16 to 18 hrs by CLSI based antibiotic susceptibility testing method; assay type: functional; conditions: time 16-18 hrs; outline: as §1
# Acinetobacter baumannii = assay: Antibacterial activity against Acinetobacter baumannii BAA 1605 assessed as bacterial growth inhibition incubated for 16 to 18 hrs by CLSI based antibiotic susceptibility testing method; assay type: functional, organism-based; conditions: time 16-18 hrs; outline: as §1
# [14] = tested on: Mycobacteroides abscessus; assay: Antimycobacterial activity against Mycobacterium abscessus ATCC 19977 assessed as bacterial growth inhibition incubated for 72 hrs by resazurin dye based broth microdilution method; assay type: functional, organism-based; outline: as §2
# Staphylococcus aureus [15] = assay: Antibacterial activity against methicillin/ceftriaxone-resistant Staphylococcus aureus NRS10194 clinical isolate assessed as bacterial growth inhibition incubated for 16 to 18 hrs by CLSI based antibiotic susceptibility testing method; assay type: functional; conditions: time 16-18 hrs; outline: as §1
# Staphylococcus aureus [16] = assay: Antibacterial activity against Staphylococcus aureus ATCC 29213 assessed as bacterial growth inhibition incubated for 16 to 18 hrs by CLSI based antibiotic susceptibility testing method; assay type: functional; conditions: time 16-18 hrs; outline: as §1
# Staphylococcus aureus [17] = assay: Antibacterial activity against methicillin/ceftriaxone/meropenem-resistant Staphylococcus aureus NRS10198 clinical isolate assessed as bacterial growth inhibition incubated for 16 to 18 hrs by CLSI based antibiotic susceptibility testing method; assay type: functional; conditions: time 16-18 hrs; outline: as §1
# Staphylococcus aureus [18] = assay: Antibacterial activity against methicillin/ceftriaxone/meropenem/vancomycin/teicoplanin-resistant Staphylococcus aureus VRS4 clinical isolate assessed as bacterial growth inhibition incubated for 16 to 18 hrs by CLSI based antibiotic susceptibility testing method; assay type: functional; conditions: time 16-18 hrs; outline: as §1
# Staphylococcus aureus [19] = assay: Antibacterial activity against methicillin/ceftriaxone/meropenem-resistant Staphylococcus aureus NRS10191 clinical isolate assessed as bacterial growth inhibition incubated for 16 to 18 hrs by CLSI based antibiotic susceptibility testing method; assay type: functional; conditions: time 16-18 hrs; outline: as §1
SMILES,MIC (Staphylococcus aureus [1]),MIC (Staphylococcus aureus [2]),MIC (Staphylococcus aureus [3]),growth inhibition (GI) (Escherichia coli),growth inhibition (GI) (Pseudomonas aeruginosa),MIC (Staphylococcus aureus [4]),MIC (Staphylococcus aureus [5]),MIC (Staphylococcus aureus [6]),selectivity ratio [7],MIC (Staphylococcus aureus [8]),CC50 [9],MIC (Staphylococcus aureus [10]),growth inhibition (GI) [11],growth inhibition (GI) (Klebsiella pneumoniae),growth inhibition (GI) (Mycobacteroides chelonae),MIC [12],MIC (Staphylococcus aureus [13]),growth inhibition (GI) (Acinetobacter baumannii),growth inhibition (GI) [14],MIC (Staphylococcus aureus [15]),other results
O=C(CN1C(=O)c2cccc3cccc(c23)C1=O)N1CCC(NC(=S)NC2CCCCCC2)CC1,0.25 µg/mL,0.25 µg/mL,0.25 µg/mL,inactive,inactive,0.25 µg/mL,0.25 µg/mL,0.25 µg/mL,> 400,0.25 µg/mL,> 100 µg/mL,0.25 µg/mL,inactive,inactive,inactive,> 64 µg/mL,0.25 µg/mL,inactive,inactive,0.25 µg/mL,MIC (Staphylococcus aureus [16]): 0.25 µg/mL; MIC (Staphylococcus aureus [17]): 0.25 µg/mL; MIC (Staphylococcus aureus [18]): 0.25 µg/mL; MIC (Staphylococcus aureus [19]): 0.25 µg/mL
O=C(CN1C(=O)c2cccc3cccc(c23)C1=O)NC1CCN(C(=S)NC2CCCCC2)CC1,0.25 µg/mL,0.125 µg/mL,0.5 µg/mL,inactive,inactive,0.125 µg/mL,0.125 µg/mL,0.25 µg/mL,> 40,0.5 µg/mL,> 10 µg/mL,0.25 µg/mL,inactive,inactive,inactive,> 64 µg/mL,0.25 µg/mL,inactive,inactive,0.25 µg/mL,MIC (Staphylococcus aureus [16]): 0.25 µg/mL; MIC (Staphylococcus aureus [17]): 0.25 µg/mL; MIC (Staphylococcus aureus [18]): 0.25 µg/mL; MIC (Staphylococcus aureus [19]): 0.125 µg/mL
O=C(CN1C(=O)c2cccc3cccc(c23)C1=O)NC1CCN(C(=S)NC2CCCCCC2)CC1,0.5 µg/mL,0.5 µg/mL,1 µg/mL,inactive,inactive,0.5 µg/mL,0.5 µg/mL,1 µg/mL,> 200,1 µg/mL,> 100 µg/mL,1 µg/mL,inactive,inactive,inactive,> 64 µg/mL,1 µg/mL,inactive,inactive,1 µg/mL,MIC (Staphylococcus aureus [16]): 0.5 µg/mL; MIC (Staphylococcus aureus [17]): 1 µg/mL; MIC (Staphylococcus aureus [18]): 1 µg/mL; MIC (Staphylococcus aureus [19]): 0.5 µg/mL
O=C(CN1C(=O)c2cccc3cccc(c23)C1=O)NC1CCN(C(=S)Nc2ccccc2)CC1,4 µg/mL,2 µg/mL,4 µg/mL,inactive,inactive,2 µg/mL,2 µg/mL,4 µg/mL,> 50,2 µg/mL,> 200 µg/mL,1 µg/mL,inactive,inactive,inactive,> 64 µg/mL,4 µg/mL,inactive,inactive,4 µg/mL,MIC (Staphylococcus aureus [16]): 4 µg/mL; MIC (Staphylococcus aureus [17]): 2 µg/mL; MIC (Staphylococcus aureus [18]): 2 µg/mL; MIC (Staphylococcus aureus [19]): 2 µg/mL
